Key:
[1] = folding enthalpy; higher = less favourable; fluorescence melt of hairpins on a sequencing array, two-state fit; conditions: sodium 0.088 M
Summary of the method: (§1)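 Folding enthalpy and melting temperature come from bootstrapped two-state fits to Cy3 fluorescence of library hairpins carrying annealed Cy3 and quencher oligos on a sequenced MiSeq flow cell. Imaging was done in 50 mM Na-HEPES pH 8.0, 25 mM NaCl, stepping by 2.5 °C up to 60 °C, and signals were normalised to pre-quench Cy3 and to control constructs. Results of four replicates were combined by inverse variance, and fitted temperatures were raised by 9.35 °C to match UV melts.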

[2] = melting temperature; fluorescence melt of hairpins on a sequencing array, two-state fit, raised by 9.35 °C to match UV melts; conditions: sodium 0.088 M
Summary of the method: as §1

Sequence | folding enthalpy [1] | Tm [2]
GCATGGCGAAAGCCAAGC ((.((((....)))).)) | -17.6 kcal/mol | 61.6 °C
GTAACCGGAAACAGTTAC (((((.(....).))))) | -21.2 kcal/mol | 32.9 °C
GCCTTGCGAAAGCCGGGC (((..((....))..))) | -19.9 kcal/mol | 55.1 °C
GTGTGCGGAAACGCGCAC (((.(((....))).))) | -27.7 kcal/mol | 67.7 °C
GCACACGGAAACGCGTGC ((((.((....)).)))) | -47.3 kcal/mol | 57 °C
GCTTTGCGAAAGCCACGC ((.(.((....)).).)) | -10.4 kcal/mol | 37 °C
GAGATCACGAAAGTGCTC (((..(((....)))))) | -12.1 kcal/mol | 29.9 °C
GGTGGAGGAAACTCCGCC ((.((((....)))).)) | -46 kcal/mol | 57.8 °C
GACCGTACGAAAGTAGTC (((..(((....)))))) | -13.1 kcal/mol | 26.5 °C
GACTCGCGAAAGCGCGTC (((.(((....))).))) | -23.6 kcal/mol | 55.9 °C
GCGCACGAAAGTGTTCGC ((((((....)))..))) | -22.1 kcal/mol | 48.2 °C
GGGCCACGAAAGTGCCCC (((.(((....))).))) | -17.3 kcal/mol | 59.3 °C
GCGAGTGGAAACGTTCGC ((((..(....)..)))) | -24.6 kcal/mol | 45.5 °C
GCCTTGCGAAAGCAGTGC ((..(((....)))..)) | -11.6 kcal/mol | 45.1 °C
GCCATAGGAAACTACGGC (((.(((....))).))) | -29.9 kcal/mol | 40.6 °C
GGTAGGGGAAACTCTGCC ((.((.(....).)).)) | -22.9 kcal/mol | 35.1 °C
GATCGGCCATCCGATC ((((((....)))))) | -40.4 kcal/mol | 55.5 °C
GCTCAGCGAAAGCTAGC (((.(((....)))))) | -20 kcal/mol | 49.4 °C
GACGGGCGAAAGCCGGTC (((.(((....))).))) | -25.9 kcal/mol | 65.5 °C
GATCTGCGCGCAGATC ((((((....)))))) | -50.8 kcal/mol | 66.7 °C
GATCGGGTAGCCGATC ((((((....)))))) | -41.9 kcal/mol | 62 °C
GCTAAAACGAAAGTTAGC (((..(((....)))))) | -27.8 kcal/mol | 40.1 °C
CGTACGGAAACGTTGACG ((((((....)))..))) | -16.5 kcal/mol | 36.3 °C

Sequence | folding enthalpy [1] | Tm [2]
GTTGAGGGAAACCTTAAC (((.(((....))).))) | -31.4 kcal/mol | 37 °C
GACGCTGGAAACGGTGTC (((.(.(....).).))) | -28.9 kcal/mol | 42.1 °C
GTTTCTGGAAACGGAAAC (((((.(....).))))) | -31.8 kcal/mol | 45.5 °C
TGCGTGAAAACGCA (((((....))))) | -18.1 kcal/mol | 66.2 °C
GCGAAAGTCGC ((((...)))) | -16.6 kcal/mol | 43.8 °C
GACTTAGGAAACTAAGTC (((((((....))))))) | -37.3 kcal/mol | 53.8 °C
GATCCTGCCAGGATC ((((((...)))))) | -34.7 kcal/mol | 56.6 °C
GGGAGCGAAAGCTGGCCC ((((((....)))..))) | -14 kcal/mol | 39.8 °C
GCCAGGCGAAAGCTGGGC (((..((....))..))) | -27.1 kcal/mol | 62.9 °C
GTCGCCGAAAGGCGTGAC ((((((....)))..))) | -8.03 kcal/mol | 36.3 °C
GTGGGTCGAAAGACCAC (((.(((....)))))) | -14.3 kcal/mol | 57 °C
CGCGGACTGCTCCGCG ((((((....)))))) | -39.8 kcal/mol | 62.4 °C
GCCTGCGAAAGCACGGGC ((((((....)))..))) | -22.4 kcal/mol | 53 °C
GGCTACGAAAGTACCGCC ((((((....)))..))) | -23.1 kcal/mol | 48.4 °C
GCCCGCCGAAAGGCGGC (((.(((....)))))) | -7.03 kcal/mol | 66.6 °C
GGATCCACGAAAGTGTCC (((..(((....)))))) | -12.4 kcal/mol | 28.4 °C
GTTGAACCGAAAGGTAAC (((..(((....)))))) | -12.9 kcal/mol | 31.1 °C
GTGTGTCGAAAGACTCAC (((.(((....))).))) | -40.9 kcal/mol | 53.2 °C
AGCGTGAAAACGCT (((((....))))) | -18.5 kcal/mol | 65.6 °C
GATCTCTTTGAGATC ((((((...)))))) | -32.1 kcal/mol | 55.8 °C
GCGGTCGCCCGC ((((....)))) | -18.6 kcal/mol | 56.7 °C
GTCGTCGAAAGACACGAC ((((((....)))..))) | -16.7 kcal/mol | 48.1 °C
GAGTTGGGAAACCAATTC ((.((((....)))).)) | -28.8 kcal/mol | 40 °C

Sequence | folding enthalpy [1] | Tm [2]
GTTGTCGAAAGACTTAAC ((((((....)))..))) | -10 kcal/mol | 27.2 °C
CGGGTCCGGAAACGGCCG (((..(((....)))))) | -14.3 kcal/mol | 47.5 °C
GCAGAGCGAAAGCTATGC (((.(((....))).))) | -44.8 kcal/mol | 59.7 °C
GATCCACGCCTGGATC ((((((....)))))) | -36.9 kcal/mol | 52.3 °C
GTGAACCGAAAGGTACAC (((.(((....))).))) | -35.7 kcal/mol | 54.3 °C
GCCAACCGAAAGGTGGGC (((.(((....))).))) | -40.6 kcal/mol | 68.4 °C
GGGCACTCGAAAGAGCCC (((..(((....)))))) | -31.1 kcal/mol | 50.9 °C
GATCAGCCATCTGATC ((((((....)))))) | -37.4 kcal/mol | 49.4 °C
GATCAGGATGCTGATC ((((((....)))))) | -43.3 kcal/mol | 50.3 °C
GCAGAACGAAAGTTTGC (((.(((....)))))) | -25.9 kcal/mol | 44.7 °C
GCTCGGCGAAAGCCGCGC ((.((((....)))).)) | -18.5 kcal/mol | 65.1 °C
GCGGAGCGAAAGCATCGC (((..((....))..))) | -15.7 kcal/mol | 55.7 °C
GGACACGGAAACACGTCC ((((..(....)..)))) | -21.8 kcal/mol | 36.4 °C
GAGCCCGAAAGGGAACTC ((((((....)))..))) | -16.4 kcal/mol | 47.5 °C
GTAAACGAAAGTTTTAC ((((((....))).))) | -18.5 kcal/mol | 36.5 °C
GCAAGGCGAAAGCCCCGC ((..(((....)))..)) | -10.7 kcal/mol | 37 °C
GAATCGCGAAAGCGCTTC (((.(((....))).))) | -18.1 kcal/mol | 43.2 °C
CGGCTGCGGAAACGCCCG (((..(((....)))))) | -18.5 kcal/mol | 44.2 °C
GCGTGGCCGAAAGGCCGC (((..(((....)))))) | -9.18 kcal/mol | 57.2 °C
GCCATGGGAAACTGTGGC ((((..(....)..)))) | -28.2 kcal/mol | 47.1 °C
GATCCAATGGTGGATC ((((((....)))))) | -29.4 kcal/mol | 48.3 °C
GAGGCCGAAAGGCGCCTC ((((((....)))..))) | -12.4 kcal/mol | 42 °C
GAACACGAAAGTGCTTTC ((((((....)))..))) | -13 kcal/mol | 27.8 °C

Sequence | folding enthalpy [1] | Tm [2]
GTAATCCGAAAGGAATAC (((.(((....))).))) | -26.2 kcal/mol | 40.6 °C
GAGCCGACGAAAGTCCTC (((..(((....)))))) | -8.43 kcal/mol | 27.9 °C
GTAGAACGAAAGTTGTAC (((.(((....))).))) | -31.7 kcal/mol | 42.8 °C
GGTGCGGGAAACTGCACC (((((.(....).))))) | -40.6 kcal/mol | 63.1 °C
GCCGTCCCGAAAGGGGGC (((..(((....)))))) | -17 kcal/mol | 49.4 °C
GGAAGCGAAAGCTATTCC ((((((....)))..))) | -14.1 kcal/mol | 35.8 °C
GACATCCGAAAGGACGTC (((.(((....))).))) | -37 kcal/mol | 49 °C
GTTGAAGGAAACTCCAAC ((((.((....)).)))) | -17.5 kcal/mol | 29.5 °C
GAACCACGAAAGTGTTTC (((.(((....))).))) | -27.6 kcal/mol | 37.2 °C
GTATGGGGAAACTCGTAC (((.(.(....).).))) | -11.6 kcal/mol | 29.1 °C
CGCGGACAGTCCGCG ((((((...)))))) | -32.6 kcal/mol | 65.6 °C
GTCCACGGAAACGCAGAC (((..((....))..))) | -21.3 kcal/mol | 29.1 °C
GTCCGAACGAAAGTTGAC (((..(((....)))))) | -15.3 kcal/mol | 29.1 °C
GTATTCACGAAAGTGTAC (((..(((....)))))) | -9.14 kcal/mol | 25.8 °C
GCGGACGAAAGTCTTCGC ((((((....)))..))) | -23.4 kcal/mol | 45.9 °C
GGTCTAGGAAACTAGATC (.(((((....))))).) | -29.8 kcal/mol | 40.3 °C
GGAGAGGGAAACCTCTCC (((((((....))))))) | -46.6 kcal/mol | 63.3 °C
GTAGTGGGAAACCACTGC (.(((((....))))).) | -19.4 kcal/mol | 50.6 °C
GGCCACGAAAGTGAGCC ((((((....))).))) | -27.1 kcal/mol | 65.8 °C
GTACCGGGAAACCGACAC ((..(((....)))..)) | -8.42 kcal/mol | 22.9 °C
GCTATAGGAAACTATGGC ((.((((....)))).)) | -28.6 kcal/mol | 41.7 °C
GATCTCCTCTGAGATC ((((((....)))))) | -31.3 kcal/mol | 51.8 °C
GATCTTGCGGAAGATC ((((((....)))))) | -36 kcal/mol | 42.7 °C

Reference: the array DNA melting data of Ke et al. (doi:10.1101/2024.01.08.574731)
